# From publication PMC6045484 (ACS Omega, 2018)
# Columns and labels:
# P. falciparum (D6) = test: in vitro antimalarial activity, plasmodial LDH; format: cell-based, Plasmodium falciparum; details: Plasmodium falciparum, D6, 72 h, read-out: P. falciparum (D6) IC50
# P. falciparum (W2) = test: in vitro antimalarial activity, plasmodial LDH; format: cell-based, Plasmodium falciparum; details: Plasmodium falciparum, W2, 72 h, read-out: P. falciparum (W2) IC50, CQ-resistant W2 strain, 72 h
# Procedure, shortened: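 P. falciparum-infected erythrocytes (2% parasitemia, 2% hematocrit) in RPMI 1640 with 10% human serum and 60 μg/mL amikacin. Exposed to test compound dilutions for 72 h at 37 °C under 90% N2/5% O2/5% CO2. LDH measured with Malstat reagent (30 min, room temperature), then NBT/PES for 1 h in the dark, stopped with 5% acetic acid, read at 650 nm. IC50 from dose-response curves.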
# [1] = system: SK-MEL, KB, BT-549, SK-OV-3, VERO and LLC-PK1 cells; test: cytotoxicity, neutral red uptake assay; format: cell-based, mammalian; details: highest test concentration 4760 ng/mL
# Procedure, shortened: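 Cells seeded at 25 000/well and allowed 24 h to reach confluence. Test compound was then added and incubated 48 h. Viable cells were counted by a modified neutral red uptake method. The panel was four human cancer lines and two noncancerous mammalian kidney lines. Doxorubicin served as positive control and DMSO as negative control.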
# C. albicans ATCC90028 = test: in vitro antifungal activity; format: cell-based, Candida albicans; details: Candida albicans; for IC50: ATCC90028, read-out: C. albicans IC50; for MFC: ATCC90028, read-out: C. albicans MFC; for MIC: ATCC90028, read-out: C. albicans MIC
# Procedure, shortened: (§1)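 Modified NCCLS broth method in Sabouraud dextrose. Inoculum set by OD630 to 1.5 × 10^3 CFU/mL. Test compound serially diluted in 20% DMSO/saline, duplicate wells, up to 20 μg/mL. Incubated 70–74 h at 35 °C; 530 nm read before and after. IC50 is 50% growth inhibition; MIC is no detectable growth. MFC from clear wells subcultured on agar. Amphotericin B control.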
# C. neoformans ATCC90113 = test: in vitro antifungal activity; format: cell-based, Cryptococcus neoformans; details: Cryptococcus neoformans; for IC50: ATCC90113, read-out: C. neoformans IC50; for MFC: ATCC90113, read-out: C. neoformans MFC; for MIC: ATCC90113, read-out: C. neoformans MIC
# Procedure, shortened: as §1
# A. fumigatus ATCC 90906 = test: in vitro antifungal activity; format: cell-based, Aspergillus fumigatus; details: Aspergillus fumigatus; for IC50: ATCC90906, read-out: A. fumigatus IC50; for MFC: ATCC90906, read-out: A. fumigatus MFC; for MIC: ATCC90906, read-out: A. fumigatus MIC
# Procedure, shortened: as §1
# SA (ATCC29213) = test: in vitro antibacterial activity; format: cell-based; details: Staphylococcus aureus; for IC50: ATCC29213, read-out: IC50 (concentration that affords 50% growth inhibition), SA; for MBC: ATCC29213, read-out: MBC (minimum bactericidal concentration), SA; for MIC: ATCC29213, read-out: MIC, SA
# Procedure, shortened: (§2)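 Test compound serially diluted in 20% DMSO/saline and plated in duplicate, up to 20 μg/mL. Inoculum in cation-adjusted Mueller–Hinton broth, pH 7.3, set by OD630 to 5 × 10^5 CFU/mL. Incubated 16–20 h at 35 °C; 530 nm read before and after. IC50 is 50% growth inhibition; MIC is no detectable growth. MBC from clear wells subcultured on agar. Ciprofloxacin control.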
# MRSA (ATCC33591) = test: in vitro antibacterial activity; format: cell-based, methicillin-resistant Staphylococcus aureus; details: Staphylococcus aureus, ATCC33591|MRSA, read-out: MIC, MRSA
# Procedure, shortened: as §2
# [2] = system: M. intracellulare (ATCC23068); test: in vitro antibacterial activity, modified alamarBlue procedure; format: cell-based, Mycobacterium intracellulare; details: Mycobacterium intracellulare; for IC50: ATCC23068, read-out: IC50 (concentration that affords 50% growth inhibition), M. intracellulare; for MBC: ATCC23068, read-out: MBC (minimum bactericidal concentration), M. intracellulare; for MIC: ATCC23068, read-out: MIC, M. intracellulare
# Procedure, shortened: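 Modified alamarBlue microplate method. Test compound serially diluted in 20% DMSO/saline, duplicate wells, up to 20 μg/mL. Inoculum 2.0 × 10^6 CFU/mL in Middlebrook 7H9 with OADC, pH 7.3, containing 5% alamarBlue. Incubated 70–74 h at 37 °C, 10% CO2; fluorescence 544ex/590em read before and after. MIC: no blue-to-pink change. MBC by subculturing blue wells on agar. Ciprofloxacin control.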
# [3] = system: L. donovani promastigotes; test: in vitro antileishmanial activity, alamarBlue assay; format: cell-based, Leishmania donovani; details: 48 h
SMILES,IC50 (P. falciparum (D6)),IC50 (P. falciparum (W2)),cytotoxicity CTX [1],IC50 (C. albicans ATCC90028),MFC (C. albicans ATCC90028),MIC (C. albicans ATCC90028),IC50 (C. neoformans ATCC90113),MFC (C. neoformans ATCC90113),MIC (C. neoformans ATCC90113),IC50 (A. fumigatus ATCC 90906),MFC (A. fumigatus ATCC 90906),MIC (A. fumigatus ATCC 90906),IC50 (SA (ATCC29213)),MBC (SA (ATCC29213)),MIC (SA (ATCC29213)),MIC (MRSA (ATCC33591)),IC50 [2],MBC [2],MIC [2],also measured
"CCCCCCCOc1c(OC)cc(NC(C)CCCNC(=O)C(N)CCCN)c2nc(C(C)(C)C)ccc12 (stereo not drawn) [compound 110, 2,5-Diamino-N-(4-(2-tert-butyl-5-(heptyloxy)-6-methoxyquinolin-8-ylamino)-pentyl)pentanamide]",3.2 µg/mL,1.6 µg/mL,"NC (NC, not cytotoxic up to 4760 ng/mL (4.76 μg/mL))",> 20 µg/mL,> 20 µg/mL,> 20 µg/mL,> 20 µg/mL,> 20 µg/mL,> 20 µg/mL,> 20 µg/mL,> 20 µg/mL,> 20 µg/mL,> 20 µg/mL,> 20 µg/mL,> 20 µg/mL,> 20 µg/mL,> 20 µg/mL,> 20 µg/mL,> 20 µg/mL,–
"O=C(O)c1cn(C2CC2)c2cc(N3CCNCC3)c(F)cc2c1=O [ciprofloxacin, reference compound]",–,–,–,–,–,–,–,–,–,–,–,–,0.13 µg/mL,1 µg/mL,0.5 µg/mL,0.25 µg/mL,0.28 µg/mL,1 µg/mL,0.5 µg/mL,–
"CCCCCOc1c(OC)cc(NC(C)CCCNC(=O)C(N)CCCN)c2nc(C(C)(C)C)ccc12 (stereo not drawn) [compound 93, 2,5-Diamino-N-(4-(2-tert-butyl-6-methoxy-5-(pentyloxy)quinolin-8-ylamino)-pentyl)pentanamide]",1 µg/mL,0.87 µg/mL,"NC (NC, not cytotoxic up to 4760 ng/mL (4.76 μg/mL))",> 20 µg/mL,> 20 µg/mL,> 20 µg/mL,10.1 µg/mL,> 20 µg/mL,> 20 µg/mL,> 20 µg/mL,> 20 µg/mL,> 20 µg/mL,> 20 µg/mL,> 20 µg/mL,> 20 µg/mL,> 20 µg/mL,8.99 µg/mL,> 20 µg/mL,> 20 µg/mL,–
"N=C(N)c1ccc(OCCCCCOc2ccc(C(=N)N)cc2)cc1 [pentamidine, reference compound]",–,–,–,–,–,–,–,–,–,–,–,–,–,–,–,–,–,–,–,"IC50 ([3]; Leishmania donovani, read-out: L. donovani IC50, promastigotes, 48 h): 1.4 µg/mL; L. donovani IC50 ([3]; promastigotes): 1.1 µg/mL"
"CCCCOc1c(OC)cc(NC(C)CCCN)c2nc(C(C)(C)C)ccc12 (stereo not drawn) [compound 45, N^4-(5-Butoxy-2-tert-butyl-6-methoxyquinolin-8-yl)pentane-1,4-diamine]",> 4.76 µg/mL,3.3 µg/mL,"NC (NC, not cytotoxic up to 4760 ng/mL (4.76 μg/mL))",> 20 µg/mL,> 20 µg/mL,> 20 µg/mL,> 20 µg/mL,> 20 µg/mL,> 20 µg/mL,> 20 µg/mL,> 20 µg/mL,> 20 µg/mL,> 20 µg/mL,> 20 µg/mL,> 20 µg/mL,> 20 µg/mL,> 20 µg/mL,> 20 µg/mL,> 20 µg/mL,–
